Each block holds one molecule with its values, some of them ahead of it. The source made the active and inactive calls. No cut-off for these calls is given here.
How the values were obtained:
[1] = tested on: HeLa; assay: Antiproliferative activity against human HeLa cells incubated for 24 hrs by sulforhodamine B assay; assay type: functional, cell-based
Outline: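 HeLa cells (1 × 10⁵ cells/mL) attached 24 h in MEM with 10% FBS, 37 °C, 5% CO2. Then treated with serial dilutions, DMSO final <0.1%, for 24 h. Fixed with 50% TCA, sulforhodamine B read-out, IC50 derived. Three independent experiments.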

[2] = tested on: MCF7; assay: Antiproliferative activity against human MCF7 cells incubated for 48 hrs by sulforhodamine B assay; assay type: functional, cell-based; settings: MCF7, 48 h
Outline: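 MCF-7 cells (1 × 10⁵ cells/mL) attached 24 h in MEM with 10% FBS, 37 °C, 5% CO2. Exposed to serial dilutions, DMSO final <0.1%, for 48 h. TCA (50%) fixation, sulforhodamine B staining, IC50 determined. Three independent sets.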

[3] = tested on: Huh-7; assay: Antiproliferative activity against human HuH7 cells incubated for 24 hrs by sulforhodamine B assay; assay type: functional, cell-based; settings: Huh-7, 24 h
Outline: (§1)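 Cells grown in DMEM with 2.2 g/L sodium bicarbonate, 10% FBS and antibiotic–antimycotic at 37 °C under 5% CO2. Compounds were dissolved in DMSO and diluted in medium (final DMSO <0.1%). Cells were exposed to a concentration series for 24 h, fixed with 50% TCA and stained with sulforhodamine B. IC50 was derived from three independent experiments.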

[4] = species: Ovis aries; assay: Binding affinity to goat brain tubulin at 10 uM pre-incubated for 30 mins before 50 uM podophyllotoxin exposure for 30 mins by fluorescence based assay
Outline: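 Displacement assay: tubulin was first incubated with the 2-aminoimidazole ligand for 30 min. It was then incubated without or with 50 μM podophyllotoxin or 50 μM CA-4 for a further 30 min. The read-out was the drop in fluorescence of the tubulin–ligand complex.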

[5] = species: Ovis aries; assay: Binding affinity to goat brain tubulin at 6 uM […] with 10 and 30 uM paclitaxel by fluorescence based assay
[6] = tested on: MCF7; assay: Induction of cell cycle arrest in human MCF7 cells assessed as accumulation at S phase at 10 nM incubated for 24 hrs by propidium iodide staining based flow cytometry (reference value: 35%); assay type: functional
[7] = tested on: MCF7; assay: Induction of mitosis block in human MCF7 cells at 5 and 10 uM incubated for 24 hrs by immunostaining; assay type: functional, cell-based
[8] = tested on: MCF7; assay: Induction of cell cycle arrest in human MCF7 cells assessed as accumulation at G2/M phase at 10 nM incubated for 24 hrs by propidium iodide staining based flow cytometry (reference value: 16%); assay type: functional
[9] = tested on: MCF7; assay: Induction of mitosis block in human MCF7 cells assessed as phospho-histone H3 (Ser10) staining positive cells level at 5 nM incubated for 24 hrs by immunostaining (reference value: 8 +/- 1%); assay type: functional
[10] = tested on: MCF7; assay: Induction of cell cycle arrest in human MCF7 cells assessed as accumulation at G2/M phase at 5 nM incubated for 24 hrs by propidium iodide staining based flow cytometry (reference value: 16%); assay type: functional
[11] = tested on: MCF7; assay: Induction of mitotic spindle disturbance in human MCF7 cells assessed as monopolar spindle formation at 5 and 10 nM incubated for 24 hrs by immunostaining; assay type: functional, cell-based
[12] = species: Ovis aries; assay: Binding affinity to goat brain tubulin incubated for 15 mins in presence of podophyllotoxin by fluorescence based assay
Outline: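 Goat brain tubulin (3 μM) was preincubated with competitor (1–20 μM) in 25 mM PIPES, pH 6.8, for 15 min at 25 °C. The 2-aminoimidazole probe (6 μM) was then added for 15 min at 25 °C. Emission was recorded at 420–520 nm with excitation at 350 nm. Ki was calculated as EC50/(1 + L/Kd). Three sets were run.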

[13] = tested on: MCF7; assay: Induction of cell cycle arrest in human MCF7 cells assessed as accumulation at S phase at 5 nM incubated for 24 hrs by propidium iodide staining based flow cytometry (reference value: 35%); assay type: functional
[14] = species: Ovis aries; assay: Binding affinity to goat brain tubulin incubated for 15 mins in presence of CA-4 by fluorescence based assay
Outline: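 Tubulin (3 μM) preincubated with CA-4 (1–20 μM) in 25 mM PIPES, pH 6.8, 15 min at 25 °C. Then 6 μM compound added for another 15 min at 25 °C. Spectra 420–520 nm taken with excitation 350 nm. Ki from Ki = EC50/(1 + L/Kd). Three sets.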

[15] = tested on: MCF7; assay: Induction of mitosis block in human MCF7 cells assessed as phospho-histone H3 (Ser10) staining positive cells level at 10 nM incubated for 24 hrs by immunostaining (reference value: 8 +/- 1%); assay type: functional
[16] = species: Ovis aries; assay: Binding affinity to goat brain tubulin at 6 uM incubated for 10 mins after 10 mins incubation with 10 and 30 uM vinblastine by fluorescence based assay
[17] = species: Ovis aries; assay: (§2) Binding affinity to goat brain tubulin incubated for 10 mins by tryptophan fluorescence quenching based assay
Outline: (§3)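 Goat brain tubulin (2 μM), purified with 1 M glutamate, incubated 10 min at 25 °C with compound (1–20 μM) in 25 mM PIPES, pH 6.8. Tryptophan fluorescence read with excitation 295 nm. Kd obtained by fitting ΔF = ΔFmax·L/(Kd + L). Four independent sets.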

[18] = as §2; design: species or system Ovis aries; outline: as §3
[19] = tested on: MDA-MB-231; assay: Inhibition of cell migration of human MDA-MB-231 cells at 50 nM by wound closure assay; assay type: functional
Outline: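 MDA-MB-231 cells grown to 90% confluency in 35 mm dishes and scratched with a microtip. Incubated without or with compound. Wound closure imaged at 0, 4 and 18 h and expressed as percent closure.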

[20] = tested on: MCF7; assay: Induction of cell cycle arrest in human MCF7 cells assessed as accumulation at G1 phase at 10 nM incubated for 24 hrs by propidium iodide staining based flow cytometry (reference value: 49%); assay type: functional
[21] = target: T1, Tubulin (Homo sapiens) (UniProt P68371+Q9H4B7+P0DPH7+P68366+Q13509+Q71U36+P04350+Q3ZCM7+P07437+P68363+Q9BQE3+Q6PEY2+Q13885+Q9BVA1+Q9BUF5); assay: Induction of interphase microtubule network depolymerization in human MCF7 cells at 10 nM incubated for 24 hrs by immunostaining method; assay type: cell-based
[22] = tested on: MCF7; assay: Induction of cell cycle arrest in human MCF7 cells assessed as accumulation at G1 phase at 5 nM incubated for 24 hrs by propidium iodide staining based flow cytometry (reference value: 49%); assay type: functional
[23] = tested on: EMT6; assay: Antiproliferative activity against drug resistant mouse EMT6/AR1 cells incubated for 24 hrs by sulforhodamine B assay; assay type: functional, cell-based; settings: EMT6, 24 h; outline: as §1
[24] = target: T1, Tubulin (Homo sapiens); assay: Induction of interphase microtubule network depolymerization in human MCF7 cells at 5 nM incubated for 24 hrs by immunostaining method; assay type: cell-based
[25] = Inhibition of goat brain tubulin assembly incubated for 10 mins by spectrophotometry; design: species or system Ovis aries
Outline: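 Goat brain tubulin (12 μM; glutamate-purified, >97% pure) held 10 min on ice with compound in 25 mM PIPES, 1 mM EGTA, 3 mM MgCl2, 1 M glutamate. Then 1 mM GTP added. Assembly followed at 350 nm, 37 °C, for 20 min. Three independent experiments.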

[26] = species: Ovis aries; assay: Binding affinity to goat brain tubulin at 10 uM pre-incubated for 30 mins before 50 uM CA-4 exposure for 30 mins by fluorescence based assay
Outline: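 Tubulin first incubated 30 min with test compound, then 30 min without or with 50 μM CA-4 or 50 μM podophyllotoxin. Read-out is fluorescence of the tubulin–compound complex.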

[27] = species: Ovis aries; assay: Binding affinity to goat brain tubulin at 5 and 10 uM incubated for 10 mins by fluorescence based assay
Outline: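 Goat brain tubulin (2 μM) incubated 10 min at 25 °C with compound (5 and 10 μM) in 25 mM PIPES, pH 6.8. Ligand fluorescence spectra recorded at 420–520 nm, excitation 350 nm. Done three times.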

[28] = tested on: MDA-MB-231; assay: Antiproliferative activity against human MDA-MB-231 cells incubated for 24 hrs by sulforhodamine B assay; assay type: functional, cell-based; settings: MDA-MB-231, 24 h; outline: as §1

Compound: COc1cc(-c2nc(N)[nH]c2-c2cc(OC)c(OC)c(OC)c2)cc(OC)c1OC
IC50 [1]: 8000 nM
IC50 [2]: 12000 nM

Compound: COc1cc(-c2nc(N)[nH]c2-c2cnc3ccccc3c2)cc(OC)c1OC
IC50 [3]: 335 nM
Activity [4]: inactive
Activity [5]: Active
Activity [6]: 10%
Activity [7]: Active
Activity [8]: 74%
Activity [9]: 15%
Activity [10]: 40%
Activity [11]: Active
Activity [12]: inactive
Activity [13]: 25%
Activity [14]: inactive
Activity [15]: 26%
Activity [16]: Active
Activity [17]: Dose-dependent effect
Kd [18]: 1900 nM
IC50 [1]: 10 nM
inhibition at 0.05 µM [19]: 56%
Activity [20]: 16%
Activity [21]: Active
Activity [22]: 34%
IC50 [23]: 350 nM
Activity [24]: Active
IC50 [25]: 1600 nM
inhibition ([25]; Ovis aries): Dose-dependent effect
Activity [26]: inactive
Activity [27]: Active
IC50 [2]: 3 nM
IC50 [28]: 96 nM

Compound: COc1ccc(-c2[nH]c(N)nc2-c2cc(OC)c(OC)c(OC)c2)cc1O
IC50 [1]: 390 nM
IC50 [2]: 220 nM

Continued, values first:

IC50 [1]: 14000 nM
IC50 [2]: 18000 nM
Compound: COc1cccc(-c2[nH]c(N)nc2-c2cc(OC)c(OC)c(OC)c2)c1

IC50 [1]: 3400 nM
IC50 [2]: 3000 nM
Compound: COc1cc(-c2nc(N)[nH]c2-c2ccc(F)cc2)cc(OC)c1OC

IC50 [1]: 4000 nM
IC50 [2]: 13000 nM
Compound: COc1cc(-c2nc(N)[nH]c2-c2cccnc2)cc(OC)c1OC

IC50 [1]: 166 nM
IC50 [25]: 13000 nM
IC50 [2]: 174 nM
Compound: COc1ccc(-c2[nH]c(N)nc2-c2cc(OC)c(OC)c(OC)c2)cc1

IC50 [1]: 18000 nM
IC50 [2]: 53000 nM
Compound: COc1cc(-c2nc(N)[nH]c2-c2cccc(O)c2)cc(OC)c1OC

— ChEMBL document CHEMBL4428028, “Novel Combretastatin-2-aminoimidazole Analogues as Potent Tubulin Assembly Inhibitors: Exploration of Unique Pharmacophoric Impact of Bridging Skeleton and Aryl Moiety” (J Med Chem, 2016)
